Results from PMC10085907 (Clinical Pharmacokinetics, 2023).

What was measured:
CYP3A4 = conditions: read-out: CYP3A4 inhibition IC50; in vitro; cited from earlier work
[1] = cited from earlier work
[2] = type: in vivo, human; conditions: atovaquone/proguanil 250/100 mg alone; N = 16; mean ± SD
Summary of the method: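 Healthy CYP2C19 *1/*1 subjects (PCR-genotyped) in a crossover design; acid reducer given orally once daily for 6 days at the approved maximum dose, then co-dosed with oral atovaquone/proguanil. Plasma sampled to 48 h, urine in 0–8, 8–24 and 24–48 h intervals, both assayed by HPLC-MS/MS. Non-compartmental analysis: t½ = ln2/λz, CL/F = dose/AUCinf, fe = 48-h urinary proguanil/dose.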

[3] = proguanil alone, previous study; cited from earlier work
[4] = cited from earlier work; remark: listed apart in the source
CYP2C19 [5] = target: T1, CYP2C19 (Homo sapiens, UniProt P33261); type: in vivo; conditions: healthy CYP2C19 extensive metabolizers; 7 days of dosing
[6] = at the therapeutic dose; cited from earlier work
CYP2C19 [7] = target: T1, CYP2C19; conditions: read-out: CYP2C19 half-maximum inhibitory concentration (IC50); in vitro; cited from earlier work

Q: With O=C1C(O)=C([C@H]2CC[C@H](c3ccc(Cl)cc3)CC2)C(=O)c2ccccc21 [Atovaquone, atovaquone] as the molecule, how does the IC50 (CYP3A4) read?
A: The IC50 was […].

T1 sequence (P33261 whole entry): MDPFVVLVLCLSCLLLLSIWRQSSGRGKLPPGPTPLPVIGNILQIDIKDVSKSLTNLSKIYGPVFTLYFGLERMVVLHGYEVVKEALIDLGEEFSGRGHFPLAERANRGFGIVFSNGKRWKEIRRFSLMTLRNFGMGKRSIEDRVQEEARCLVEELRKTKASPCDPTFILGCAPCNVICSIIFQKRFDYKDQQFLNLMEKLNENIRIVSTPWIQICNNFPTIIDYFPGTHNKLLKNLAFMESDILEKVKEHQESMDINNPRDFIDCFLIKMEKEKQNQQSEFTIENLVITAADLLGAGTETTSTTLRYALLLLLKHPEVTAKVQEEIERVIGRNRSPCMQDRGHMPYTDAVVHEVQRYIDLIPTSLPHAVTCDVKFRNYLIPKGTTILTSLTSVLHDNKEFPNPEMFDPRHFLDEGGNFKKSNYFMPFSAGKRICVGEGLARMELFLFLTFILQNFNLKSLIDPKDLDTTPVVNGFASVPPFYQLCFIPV

Q: And the “Excreted unchanged in the feces” value [1]?
A: The value was at least 94%.

Q: For CC1(C)N=C(N)N=C(N)N1c1ccc(Cl)cc1 [Cycloguanil, cycloguanil], which “Metabolic ratio (AUCinf of cycloguanil to AUCinf of proguanil)” value [2] is on record?
A: Its value is 0.35.

Q: What about the “Metabolic ratio (cycloguanil-to-proguanil ratio)” value [3] of the same molecule?
A: The value was 0.84.

Q: With [H]/N=C(\N/C(=N/[H])Nc1ccc(Cl)cc1)NC(C)C [Proguanil, proguanil] as the molecule, how does the “Biopharmaceutical Classification System (BCS) class” value [4] read?
A: The value was “class III”.

Q: And the “Fraction of the dose renally excreted” value [1]?
A: Its value is 40–60%.

Q: With Cc1nc2c(O[C@H]3CCOc4cc(F)cc(F)c43)cc(C(=O)N(C)C)cc2[nH]1 [Tegoprazan, tegoprazan] as the molecule, how does the “Effect on CYP2C19 activity (conclusion from proguanil PK)” value (CYP2C19 [5]) read?
A: The value was “neither an inhibitor nor an inducer of CYP2C19”.

Q: And the “Unbound Cmax” value [6]?
A: Its value is “approximately 1.3 µM”.

Q: For CNCc1cc(-c2ccccc2F)n(S(=O)(=O)c2cccnc2)c1 [Vonoprazan, vonoprazan], which IC50 (CYP2C19 [7]) is on record?
A: The IC50 was 13 µM.

Q: What about the “Unbound maximum plasma concentration (Cmax)” value [6] of the same molecule?
A: Its value is “approximately 0.01 µM”.

Q: Which “Biopharmaceutical Classification System (BCS) class” value [4] does the source give for Cc1c(OCC(F)(F)F)ccnc1C[S+]([O-])c1nc2ccccc2[nH]1 (stereo not drawn) [lansoprazole] here?
A: Its value is “class II”.

Q: With COc1ccc2[nH]c([S+]([O-])Cc3ncc(C)c(OC)c3C)nc2c1 (stereo not drawn) [omeprazole] as the molecule, how does the “Biopharmaceutical Classification System (BCS) class” value [4] read?
A: The value was “class II”.
